{"data": "Results from different studies", "MAP2K6": "Dual specificity mitogen-activated protein kinase kinase 6 (MAP2K6, Homo sapiens, UniProt P52564)", "note": "Compare with care: the assays were run in different laboratories."}
{"SMILES": "CC(C)(O)[C@H]1CC[C@H](Nc2ccc3ncc(-c4cccc(C(F)(F)F)c4)n3n2)CC1", "target": "MAP2K6", "test": "enzyme activity, inhibitor", "setting": "1 µM", "endpoint": "remaining activity", "result": "90.6%"}
{"SMILES": "O=C(Nc1cnc(Oc2ccc(F)cc2)nc1)N1CCc2ncccc2[C@@H]1c1ccc(F)cc1", "target": "MAP2K6", "test": "cell-free assay, competition with immobilised ligand", "setting": "1 µM", "endpoint": "remaining binding", "result": "77%"}
{"SMILES": "CNC(=O)c1cc(Oc2ccc(NC(=O)Nc3ccc(Cl)c(C(F)(F)F)c3)cc2)ccn1", "target": "MAP2K6", "test": "enzyme activity, inhibitor", "setting": "0.3 µM", "endpoint": "inhibition", "result": "-1%"}
{"SMILES": "CC[C@H](CO)Nc1nc(NCc2ccccc2)c2ncn(C(C)C)c2n1", "target": "MAP2K6", "test": "cell-free assay", "setting": "0.5 µM", "endpoint": "remaining signal", "result": "98.2%"}
{"SMILES": "O=C(Nc1cnn(-c2csc(C(=O)NC3COC3)c2)c1)Nc1ccccc1Cl", "target": "MAP2K6", "test": "enzyme activity, inhibitor", "setting": "5 µM", "endpoint": "remaining activity", "result": "96.4%"}
{"SMILES": "Nc1nc(Nc2ccc(S(N)(=O)=O)cc2)nn1C(=O)c1c(F)cccc1F", "target": "MAP2K6", "test": "cell-free assay", "setting": "0.5 µM", "endpoint": "remaining signal", "result": "90.5%"}
{"SMILES": "CNCc1ccc(-c2cc(-c3nc(-c4ccc(S(=O)(=O)C(C)C)cc4)cnc3N)on2)cc1", "target": "MAP2K6", "test": "enzyme activity, inhibitor", "setting": "0.4 µM", "endpoint": "inhibition", "result": "15%"}
{"SMILES": "O=C1NC(=O)c2cc(Nc3ccc(F)cc3)c(Nc3ccc(F)cc3)cc21", "target": "MAP2K6", "test": "cell-free assay", "setting": "0.5 µM", "endpoint": "remaining signal", "result": "110%"}
{"SMILES": "CN1CCC2(CC1)NC(=O)c1c(c3ccc(Cl)c(Cl)c3n1C)C2C#N (racemic)", "target": "MAP2K6", "test": "thermal stability, DSF", "setting": "10 µM", "endpoint": "ΔTm", "result": "0 °C"}
{"SMILES": "CN(C)C(=O)Cn1cc(-c2nc(C3(c4ccc(-c5cnc(N)nc5)cc4)CC3)no2)cn1", "target": "MAP2K6", "test": "cell-free assay, competition with immobilised ligand", "setting": "1 µM", "endpoint": "remaining binding", "result": "100%"}
{"SMILES": "CCN(CC)CCNC(=O)c1c(C)[nH]c(/C=C2\\C(=O)Nc3ccc(F)cc32)c1C", "target": "MAP2K6", "test": "cell-free assay", "setting": "0.5 µM", "endpoint": "remaining signal", "result": "75.9%"}
{"SMILES": "Oc1cccc(-c2nc(N3CCOCC3)c3oc4ncccc4c3n2)c1", "target": "MAP2K6", "test": "enzyme activity, inhibitor", "setting": "10 µM", "endpoint": "remaining activity", "result": "107%"}
{"SMILES": "CCCS(=O)(=O)Nc1ccc(F)c(C(=O)c2c[nH]c3ncc(-c4ccc(Cl)cc4)cc23)c1F", "target": "MAP2K6", "test": "enzyme activity, inhibitor", "setting": "1 µM", "endpoint": "inhibition", "result": "< 10%"}
{"SMILES": "Cc1ccc(C(=O)NCc2ccsc2)cc1C#Cc1cn(C(C)C)c2ncnc(N)c12", "target": "MAP2K6", "test": "enzyme activity, inhibitor", "setting": "1 µM", "endpoint": "activity vs control", "result": "86%"}
{"SMILES": "COc1cc(/C=C/C(=O)CC(=O)/C=C/c2ccc(O)c(OC)c2)ccc1O", "target": "MAP2K6", "test": "enzyme activity, inhibitor", "setting": "1 µM", "endpoint": "activity vs control", "result": "102%"}
{"SMILES": "CNCc1ccccc1-c1csc([C@@H](C)Nc2nc(C)nc3cc(OC)c(OC)cc23)c1", "target": "MAP2K6", "test": "cell-free assay, competition with immobilised ligand", "setting": "1 µM", "endpoint": "remaining binding", "result": "86%"}
{"SMILES": "Cn1c2c(c3ccccc31)C(C#N)C(C)(C)NC2=O (stereo not shown)", "target": "MAP2K6", "test": "thermal stability, DSF", "setting": "10 µM", "endpoint": "ΔTm", "result": "0 °C"}
{"SMILES": "Cc1nc(Cc2cccc(C(F)(F)F)c2)sc1-c1ccc(C(N)=O)nc1", "target": "MAP2K6", "test": "cell-free assay, competition with immobilised ligand", "setting": "1 µM", "endpoint": "remaining binding", "result": "69%"}
{"SMILES": "Cn1c2c(c3ccc(Cl)c(Cl)c31)C(C#N)C1(CCCCC1)NC2=O (racemic)", "target": "MAP2K6", "test": "thermal stability, DSF", "setting": "10 µM", "endpoint": "ΔTm", "result": "0.2 °C"}
{"SMILES": "Cc1cc(-n2nc(Cc3cc(F)cc(C(F)(F)F)c3)nc2C)ccc1C(N)=O", "target": "MAP2K6", "test": "cell-free assay, competition with immobilised ligand", "setting": "1 µM", "endpoint": "remaining binding", "result": "83%"}
{"SMILES": "CN(C)C1CCN(CC#Cc2nn(C3CCCC3)c3nc(NCc4ccccc4)ncc23)C1 (stereo not shown)", "target": "MAP2K6", "test": "enzyme activity, inhibitor, FRET", "setting": "1 µM", "endpoint": "inhibition", "result": "6%"}
{"SMILES": "CN(C)c1ncnc(-c2ccc3nc(Nc4cc(CN5CCN(C(=O)CC(F)(F)F)CC5)ccn4)[nH]c3c2)c1Cl", "target": "MAP2K6", "test": "cell-free assay, competition with immobilised ligand", "setting": "1 µM", "endpoint": "remaining binding", "result": "92%"}
{"SMILES": "Cn1c2c(Cl)c(Cl)ccc2c2cc[nH]c(=O)c21", "target": "MAP2K6", "test": "thermal stability, DSF", "setting": "10 µM", "endpoint": "ΔTm", "result": "0.2 °C"}
{"SMILES": "CN(C)CC#Cc1ccc(OCCCc2sc(N3CCc4cccc(C(=O)Nc5nc6ccccc6s5)c4C3)nc2C(=O)O)c(F)c1", "target": "MAP2K6", "test": "cell-free assay, competition with immobilised ligand", "setting": "1 µM", "endpoint": "remaining binding", "result": "100%"}
{"SMILES": "COc1cc(Nc2cnc(C#N)c(O[C@H](C)CN(C)C)n2)ncc1-c1cnn(C)c1", "target": "MAP2K6", "test": "enzyme activity, inhibitor, radiometric", "setting": "10 µM", "endpoint": "remaining activity", "result": "91%"}
{"SMILES": "Cc1c[nH]c2nccc(Oc3c(F)cc(Nc4cc(Cl)nc(N)n4)cc3F)c12", "target": "MAP2K6", "test": "cell-free assay, competition with immobilised ligand", "setting": "0.1 µM", "endpoint": "remaining binding", "result": "99%"}
{"SMILES": "Cn1c(=O)n(-c2ccc(C(C)(C)C#N)cc2)c2c3cc(-c4cnc5ccccc5c4)ccc3ncc21", "target": "MAP2K6", "test": "enzyme activity, inhibitor", "setting": "10 µM", "endpoint": "remaining activity", "result": "93%"}
{"SMILES": "Cc1ccc(Nc2nccc(N(C)c3ccc4c(C)n(C)nc4c3)n2)cc1S(N)(=O)=O", "target": "MAP2K6", "test": "enzyme activity, inhibitor", "setting": "10 µM", "endpoint": "inhibition", "result": "90%"}
{"SMILES": "Cn1c2c(Cl)c(Cl)ccc2c2cn[nH]c(=O)c21", "target": "MAP2K6", "test": "thermal stability, DSF", "setting": "10 µM", "endpoint": "ΔTm", "result": "0.1 °C"}
{"SMILES": "COc1cc2ncnc(Nc3ccc(F)c(Cl)c3)c2cc1OCCCN1CCOCC1", "target": "MAP2K6", "test": "cell-free assay", "setting": "0.5 µM", "endpoint": "remaining signal", "result": "90.1%"}
{"SMILES": "COc1cc2ncnc(Nc3ccc(Oc4ccccc4)cc3C)c2cc1OC", "target": "MAP2K6", "test": "enzyme activity, inhibitor", "setting": "1 µM", "endpoint": "inhibition", "result": "3%"}
{"SMILES": "CC(C)(C)c1nc(-c2cccc(NS(=O)(=O)c3c(F)cccc3F)c2F)c(-c2ccnc(N)n2)s1", "target": "Dual specificity mitogen-activated protein kinase kinase 6 (MAP2K6, Homo sapiens, UniProt P52564, S207D/T211D)", "test": "enzyme activity, inhibitor, radiometric", "setting": "1 µM", "endpoint": "remaining activity", "result": "96%"}
{"SMILES": "Cc1ccc(C(=O)Nc2ccc(CN3CCN(C)CC3)c(C(F)(F)F)c2)cc1C#Cc1cnc2cccnn12", "target": "MAP2K6", "test": "enzyme activity, inhibitor", "setting": "23.5 nM", "endpoint": "remaining activity", "result": "100%"}
{"SMILES": "Cc1ccc(NC(=O)c2ccc(C)c(C(F)(F)F)c2)cc1C#Cc1nn(C2CCC(O)CC2)c2ncnc(N)c12 (stereo not shown)", "target": "MAP2K6", "test": "cell-free assay", "setting": "10 µM", "endpoint": "remaining signal", "result": "43%"}
